Values after ≈ are worked out from the molar mass of the structure shown.

Here are results for 5 compounds from ChEMBL document CHEMBL3352465, “The SAR development of substituted purine derivatives as selective CB2 agonists for the treatment of chronic pain” (Bioorg Med Chem Lett, 2014).

Series [1] has as its target T1, Cannabinoid receptor 2 (Homo sapiens, UniProt P34972). Briefly: Agonist activity at human CB2 receptor expressed in CHO cells by [35S]-GTPgammaS binding assay. It counts as functional, cell-based. For orientation: GTPγS is a poorly hydrolysed GTP analogue; its binding reports G protein activation.
Series [2] has as its target T1, Cannabinoid receptor 2. Briefly: Agonist activity at human CB2 receptor expressed in CHO cells by [35S]-GTPgammaS binding assay relative to control. It counts as functional, cell-based.
Series [3] has as its target T2, Cannabinoid receptor 1 (Homo sapiens, UniProt P21554). Briefly: Agonist activity at human CB1 receptor expressed in Sf9 cells by [35S]-GTPgammaS binding assay. It counts as functional.
Series [4] is described as follows: Drug metabolism in human liver microsomes at 2 uM after 0.5 hr by LC/MS/MS analysis. It counts as ADME. The note with it: read-out: Drug metabolism. (Liver microsomes are vesicles of endoplasmic reticulum, rich in cytochrome P450 enzymes.)
A short description of series [5]: Drug metabolism in rat liver microsomes at 2 uM after 0.5 hr by LC/MS/MS analysis. Conditions: read-out: Drug metabolism. It counts as ADME.
A short description of series [6]: Drug metabolism in dog liver microsomes at 2 uM after 0.5 hr by LC/MS/MS analysis. The series is classed as ADME, Canis lupus familiaris. The note with it: read-out: Drug metabolism.
For a further series, the species on record is Rattus norvegicus. Briefly: Inhibition of GABA gated chloride channel in rat cortex at 10 uM by radioligand binding assay. The essentials:
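Radioligand binding to GABA-gated chloride channels from rat, run by an outside contract lab.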

Series [7] can be described thus: Inhibition of GABA gated chloride channel in rat cortex by radioligand binding assay.
Series [8] is described as follows: Oral bioavailability in Beagle dog at 1 mg/kg. The note with it: in vivo. The series is classed as ADME, organism-based, Canis lupus familiaris. The essentials:
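Plasma PK after intravenous and oral dosing at 1 mg/kg each route; male Sprague-Dawley rats and male Beagle dogs. Clearance and steady-state volume from the iv leg, half-life and bioavailability from the po leg.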

Series [9] can be described thus: Lipophilicity, log P of the compound. The series is classed as physicochemical. Conditions: octanol/water.
Series [10] can be described thus: Aqueous solubility of the compound at pH 6.5. The series is classed as physicochemical. The essentials: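 Aqueous solubility measured at pH 6.5.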
The nature of series [11]: Dissociation constant, pKa of the compound. The series is classed as physicochemical.
Series [12] deals with T2, Cannabinoid receptor 1. Briefly: Agonist activity at human CB1 receptor expressed in Sf9 cells by [35S]-GTPgammaS binding assay relative to control. The series is classed as functional.

T2 sequence (P21554 whole entry): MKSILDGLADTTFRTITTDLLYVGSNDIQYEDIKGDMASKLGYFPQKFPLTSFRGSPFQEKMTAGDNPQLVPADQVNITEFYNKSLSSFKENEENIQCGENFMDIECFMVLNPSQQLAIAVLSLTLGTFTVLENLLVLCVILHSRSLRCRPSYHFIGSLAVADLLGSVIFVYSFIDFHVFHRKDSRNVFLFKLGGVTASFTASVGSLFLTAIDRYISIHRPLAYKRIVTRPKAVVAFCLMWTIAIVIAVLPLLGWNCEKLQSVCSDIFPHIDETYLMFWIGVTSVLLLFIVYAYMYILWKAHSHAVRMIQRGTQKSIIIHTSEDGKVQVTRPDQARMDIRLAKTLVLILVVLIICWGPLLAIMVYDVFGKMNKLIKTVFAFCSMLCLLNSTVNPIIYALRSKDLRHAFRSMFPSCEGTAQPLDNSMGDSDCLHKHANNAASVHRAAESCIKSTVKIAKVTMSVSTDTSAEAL
T1 sequence (P34972 whole entry): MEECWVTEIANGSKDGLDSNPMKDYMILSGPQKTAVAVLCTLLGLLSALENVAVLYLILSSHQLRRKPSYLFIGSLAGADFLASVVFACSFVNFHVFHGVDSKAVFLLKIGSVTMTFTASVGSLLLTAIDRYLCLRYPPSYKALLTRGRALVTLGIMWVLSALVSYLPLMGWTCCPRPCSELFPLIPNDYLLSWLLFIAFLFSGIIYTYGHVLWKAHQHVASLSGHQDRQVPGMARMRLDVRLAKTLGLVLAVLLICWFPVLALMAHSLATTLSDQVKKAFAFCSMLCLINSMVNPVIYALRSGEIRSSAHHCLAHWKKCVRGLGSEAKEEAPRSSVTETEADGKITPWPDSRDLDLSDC

For orientation: EC50 means the concentration needed to bring the measured effect to its halfway point. A low value points to an effect from little substance. For the compound `Cc1nc(N2CCN(C)CC2)c2nc(-c3ccccc3Cl)n([C@@H](C)CO)c2n1`, the 50% effective concentration (EC50) on Cannabinoid receptor 2 [1] was 12.5 nM; at Cannabinoid receptor 1 [3], > 100000 nM. The Efficacy at Cannabinoid receptor 2 [2] was 96.5%. The metabolised at 0.5 h, 2 µM in series [4] is 11%; in series [5], 79%; in series [6], 60%.

For orientation: inhibition means the change of the read-out against control, counted positive when it falls. Low values mean little suppression, high ones strong suppression. Consider `CCN1CCN(c2nc(C)nc3c2nc(-c2ccccc2Cl)n3CCOC)CC1`, for which the inhibition in the series listed under Rattus norvegicus was found to be 97%.

`CCN1CCN(c2nc(C)nc3c2nc(-c2ccccc2Cl)n3C(COC)COC)CC1`: the figures for the half-maximal effective concentration (EC50) at Cannabinoid receptor 2 [1] and at Cannabinoid receptor 1 [3] were 5 nM and > 100000 nM, respectively. Also, the Efficacy on Cannabinoid receptor 2 [2] turned out to be 69.3%. The metabolised at 0.5 h, 2 µM came out at 35% in series [4], 58% in [5] and 66% in series [6]. Moreover, the inhibition in the series listed under Rattus norvegicus is < 10%.

Usually Ki stands for a dissociation constant, usually derived from enzyme kinetics or from competition with a known ligand. The bioavailability is dose-corrected exposure relative to a reference, in per cent. The term logP denotes the decadic logarithm of the partition coefficient of the neutral form, usually between octanol and water. Low readings indicate a more hydrophilic compound, high ones a more lipophilic compound. As usually defined, the solubility is how much of the substance goes into solution per volume. High values mean a readily soluble substance, low ones a poorly soluble substance. In general, pKa refers to the pH at which an ionisable group is half protonated. Low values mean a group that gives up its proton readily, high ones a group that holds its proton tightly. Turning to `Cc1nc(N2CCN(C)CC2)c2nc(-c3ccccc3Cl)n(C3CCOCC3)c2n1` [LY2828360], the inhibition in the series filed under Rattus norvegicus came out at 85%. In addition, the Ki in [7] is 2200 nM. In addition, in [8], the bioavailability turned out to be 76%. Moreover, in series [9], the logP amounted to 3.2. The concentration in solution in series [10] (solubility) was 100 µg/mL (≈ 234 µM). In series [11], this compound registered a pKa of 7.2.

With `Cc1nc(N2CCN(C)CC2)c2nc(-c3ccccc3Cl)n(C(C)(C)CO)c2n1`, the half-maximal effective concentration (EC50) on Cannabinoid receptor 2 [1] worked out at 12.5 nM; on Cannabinoid receptor 1 [3] it was 5000 nM. The Efficacy at Cannabinoid receptor 2 [2] amounted to 72.6%; on Cannabinoid receptor 1 [12], 43.2%. Moreover, the metabolised at 0.5 h, 2 µM in series [4] is 43%; in [5], 93%; in series [6] it was 90%. Besides, the inhibition in the series listed under Rattus norvegicus was found to be 20%.
